ChEMBL document CHEMBL1154321, “Benzoxazole piperidines as selective and potent somatostatin receptor subtype 5 antagonists” (Bioorg Med Chem Lett, 2009)
Converted amounts (≈) assume the structure as drawn.

Legend:
[1] = target: Somatostatin receptor type 2 (Homo sapiens, UniProt P30874); assay: Displacement of SST14 from human recombinant SST2 receptor
Method in brief: (§1)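 Membranes prepared by sonication from cells expressing the SST receptor subtype, incubated with radiolabeled 11-Tyr SST-14 tracer and test compound at varying concentrations; non-labeled SST-14 defined non-specific binding. Incubation stopped by glass-fiber filtration, bound radioactivity counted; IC50 for half-maximal binding inhibition estimated and Ki derived.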

[2] = target: Somatostatin receptor type 4 (Homo sapiens, UniProt P31391); assay: Displacement of SST14 from human recombinant SST4 receptor; method in brief: as §1
Chain of Somatostatin receptor type 4 (P31391 whole entry): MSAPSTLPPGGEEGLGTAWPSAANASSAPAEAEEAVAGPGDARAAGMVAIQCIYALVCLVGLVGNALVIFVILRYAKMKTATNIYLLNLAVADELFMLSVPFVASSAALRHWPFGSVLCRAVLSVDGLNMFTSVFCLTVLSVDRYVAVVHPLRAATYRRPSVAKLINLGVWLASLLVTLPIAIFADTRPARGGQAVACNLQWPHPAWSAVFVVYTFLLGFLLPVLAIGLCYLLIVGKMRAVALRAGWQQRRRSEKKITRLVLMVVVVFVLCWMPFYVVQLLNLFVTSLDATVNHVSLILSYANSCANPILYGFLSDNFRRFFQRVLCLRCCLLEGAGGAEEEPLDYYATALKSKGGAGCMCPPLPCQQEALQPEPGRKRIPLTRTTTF

[3] = target: Somatostatin receptor type 3 (Homo sapiens, UniProt P32745); assay: Displacement of SST14 from human recombinant SST3 receptor; method in brief: as §1
Chain of Somatostatin receptor type 3 (P32745 whole entry): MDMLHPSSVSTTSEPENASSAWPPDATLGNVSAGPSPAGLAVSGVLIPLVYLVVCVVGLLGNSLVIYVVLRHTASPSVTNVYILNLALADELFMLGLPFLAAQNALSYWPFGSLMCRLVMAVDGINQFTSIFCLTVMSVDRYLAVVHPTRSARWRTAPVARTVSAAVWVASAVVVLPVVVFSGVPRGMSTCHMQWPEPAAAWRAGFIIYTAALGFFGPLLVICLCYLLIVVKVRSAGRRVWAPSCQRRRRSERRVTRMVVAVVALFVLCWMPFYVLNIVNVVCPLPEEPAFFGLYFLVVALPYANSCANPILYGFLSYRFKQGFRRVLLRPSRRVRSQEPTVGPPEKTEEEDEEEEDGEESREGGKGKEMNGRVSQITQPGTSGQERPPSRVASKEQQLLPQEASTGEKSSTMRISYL

[4] = target: Somatostatin receptor type 5 (Homo sapiens, UniProt P35346); assay: Displacement of SST14 from human recombinant SST5 receptor expressed in CHO cells by radioligand binding assay; format: cell-based; method in brief: as §1
Chain of Somatostatin receptor type 5 (P35346 whole entry): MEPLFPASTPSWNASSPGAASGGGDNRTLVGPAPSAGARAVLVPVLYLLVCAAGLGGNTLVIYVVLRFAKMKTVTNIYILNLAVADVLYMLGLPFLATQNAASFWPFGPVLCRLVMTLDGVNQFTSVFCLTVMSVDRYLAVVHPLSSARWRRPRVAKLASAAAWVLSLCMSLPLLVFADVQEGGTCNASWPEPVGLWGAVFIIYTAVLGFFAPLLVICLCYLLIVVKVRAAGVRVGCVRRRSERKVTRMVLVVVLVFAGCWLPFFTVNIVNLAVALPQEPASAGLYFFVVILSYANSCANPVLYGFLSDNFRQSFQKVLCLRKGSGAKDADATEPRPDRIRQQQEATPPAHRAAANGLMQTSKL

Homo sapiens = organism: Homo sapiens; assay: Selectivity ratio of Ki for human histamine H1 receptor to Ki for human SST5 receptor
[5] = Solubility in phosphate buffer at pH 6.5 by lyophilization solubility assay; format: physicochemical
Method in brief: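 Lyophilized DMSO stock solutions redissolved in 50 mM phosphate buffer, pH 6.5; solubility read spectrophotometrically.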

[6] = sPermeability by PAMPA; format: ADME; conditions: read-out: permeability
Method in brief: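 Parallel artificial membrane permeation; Pe categorized as low (<0.1), medium (0.1–1.0) or high (>1.0).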

Histamine H1 receptor = Histamine H1 receptor (Homo sapiens, UniProt P35367); assay: Binding affinity to human histamine H1 receptor
Chain of Histamine H1 receptor (P35367 whole entry): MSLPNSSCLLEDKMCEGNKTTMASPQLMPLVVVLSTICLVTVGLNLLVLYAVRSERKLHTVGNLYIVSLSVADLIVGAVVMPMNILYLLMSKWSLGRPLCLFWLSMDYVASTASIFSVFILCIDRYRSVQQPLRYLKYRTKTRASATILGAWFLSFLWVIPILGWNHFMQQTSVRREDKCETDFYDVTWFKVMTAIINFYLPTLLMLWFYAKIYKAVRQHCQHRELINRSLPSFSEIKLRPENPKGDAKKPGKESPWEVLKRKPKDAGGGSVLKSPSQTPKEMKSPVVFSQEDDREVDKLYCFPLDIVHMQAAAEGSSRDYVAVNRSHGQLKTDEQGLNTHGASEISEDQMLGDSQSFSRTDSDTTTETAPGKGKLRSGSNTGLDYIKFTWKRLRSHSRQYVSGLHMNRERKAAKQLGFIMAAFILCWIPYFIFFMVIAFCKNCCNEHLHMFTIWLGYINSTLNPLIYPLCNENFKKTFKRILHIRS

[7] = Dissociation constant, pKa by spectrophotometry; format: physicochemical
[8] = Octanol-TAPSO partition coefficient, log D at pH 7.4 by spectrophotometry; format: physicochemical; conditions: octanol/TAPSO buffer
Method in brief: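 Spectrophotometric log D in 1-octanol/50 mM TAPSO buffer, pH 7.4, containing 5% (v/v) DMSO.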

[9] = Terminal half-life in Wistar rat administered as single dose; format: ADME, organism-based; conditions: in vivo, read-out: beta t1/2 (converted)
[10] = Oral bioavailability in Wistar rat administered as single dose; format: ADME, organism-based; conditions: in vivo
[11] = Clearance in Wistar rat administered as single dose; format: ADME, organism-based; conditions: in vivo
[12] = Volume of distribution at steady state in Wistar rat administered as single dose; format: ADME, organism-based; conditions: in vivo, read-out: Vdss

Chain of Somatostatin receptor type 2 (P30874 whole entry): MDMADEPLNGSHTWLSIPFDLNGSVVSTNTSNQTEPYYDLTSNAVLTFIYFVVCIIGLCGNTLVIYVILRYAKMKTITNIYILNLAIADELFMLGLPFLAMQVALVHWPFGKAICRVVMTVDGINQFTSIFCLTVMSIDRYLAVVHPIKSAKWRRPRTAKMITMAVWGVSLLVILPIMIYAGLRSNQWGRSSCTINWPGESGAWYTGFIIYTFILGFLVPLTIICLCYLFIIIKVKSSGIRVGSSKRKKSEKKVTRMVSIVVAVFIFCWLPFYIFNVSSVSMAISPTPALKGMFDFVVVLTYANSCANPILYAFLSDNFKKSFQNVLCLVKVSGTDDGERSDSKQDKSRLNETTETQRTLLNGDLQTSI

Compound | Ki [1] [µM] | Ki [2] [µM] | Ki [3] [µM] | Ki [4] [µM] | Ratio Ki (Homo sapiens) | solubility [5] [µg/mL] | Papp [6] [×10⁻⁶ cm/s] | Ki (Histamine H1 receptor) [µM] | pKa [7] | logD [8] | half-life [9] [min] | bioavailability [10] [%] | clearance [11] [mL/min/kg] | Vd [12] [L/kg]
CCOc1cc(CN2CCC(Nc3nc4cc(Cl)ccc4o3)CC2)ccc1OC | > 10 | > 10 | > 10 | 0.194 |  |  |  |  |  |  |  |  |  | 
CCOc1cc(CN2CCC(Nc3nc4cc(NC(C)=O)ccc4o3)CC2)ccc1OC | > 10 | > 10 | > 10 | 0.357 |  |  |  |  |  |  |  |  |  | 
COc1ccc(CCN2CCC(Nc3nc4ccccc4n3Cc3ccc(F)cc3)CC2)cc1 [ASTEMIZOLE] | > 10 | > 10 | > 10 |  |  |  |  |  |  |  |  |  |  | 
CC(C)Oc1cc(CN2CCC(Nc3nc4ccccc4o3)CC2)cc(OC(C)C)c1 | > 10 | > 10 | > 10 | 0.031 |  |  |  |  |  |  |  |  |  | 
CCOc1cc(NC2CCN(c3nc4ccccc4s3)CC2)ccc1OC | > 10 | > 10 | > 10 | > 1 |  |  |  |  |  |  |  |  |  | 
CCOc1cc(CN2CCC(Nc3nc4cc(NS(=O)(=O)c5ccccc5)ccc4o3)CC2)ccc1OC | > 10 | > 10 | > 10 | 0.205 | 1 | 145 (≈ 270 µM) | 2.2 | 0.199 | 7.72 | 1.93 |  |  |  | 
COc1ccc(CN2CCC(Nc3nc4ccccc4o3)CC2)cc1OCC(C)C | > 10 | > 10 | > 10 |  |  |  |  |  |  |  |  |  |  | 
CCOc1cc(CN2CCC(Nc3nc4cc(S(=O)(=O)N(C)C)ccc4o3)CC2)cc(OCC)c1-n1cccc1 | > 10 | > 10 | > 10 | 0.052 | 96 | 22 (≈ 38.8 µM) | 1.31 | 5 |  | 2.89 |  |  |  | 
CCOc1cc(CN2CCC(Nc3nc4ccccc4o3)CC2)ccc1C(F)(F)F | > 10 | > 10 | > 10 | 0.524 |  |  |  |  |  |  |  |  |  | 
CCOc1cc(CN2CCC(Nc3nc4ccccc4[nH]3)CC2)ccc1OC | > 10 | > 10 | > 10 | > 1 |  |  |  |  |  |  |  |  |  | 
CCOC(=O)c1c(OCC)cc(CN2CCC(Nc3nc4ccccc4o3)CC2)cc1OCC | > 10 | > 10 | > 10 | 0.156 |  |  |  |  |  |  |  |  |  | 
CCOc1cc(CN2CCC(Nc3nc4ccccc4o3)CC2)ccc1O | > 10 | > 10 | > 10 |  |  |  |  |  |  |  |  |  |  | 
CCOc1cc(CN2CCC(Nc3nc4ccccc4s3)CC2)ccc1OC | > 10 | > 10 | > 10 | 0.33 |  |  |  |  |  |  |  |  |  | 
CCCOc1cc(CN2CCC(Nc3nc4ccccc4o3)CC2)ccc1OC | > 10 | > 10 | > 10 |  |  |  |  |  |  |  |  |  |  | 
CCOc1cc(CN2CCC(Nc3nc4ccccc4o3)CC2)c(F)cc1OCCO | > 10 | > 10 | > 10 | > 1 |  |  |  |  |  |  |  |  |  | 
CCOc1cc(CN2CCC(Nc3nc4cc(Cl)c(S(N)(=O)=O)cc4o3)CC2)ccc1OC | > 10 | > 10 | > 10 | 0.343 | 3 | 338 (≈ 683 µM) | 1.1 | 1.01 | 7.92 | 2.67 |  |  |  | 
CCOc1cc(CN2CCC(Nc3nc4ccccc4o3)CC2)cc(OCC)c1N | > 10 | > 10 | > 10 | 0.033 |  |  |  |  |  |  |  |  |  | 
CCOc1cc(CN2CCC(Nc3nc4cc(S(=O)(=O)CC)ccc4o3)CC2)cc(OC2CCOCC2)c1 | > 10 | > 10 | > 10 | 0.055 | 698 | 183 (≈ 337 µM) | 1.75 | 38.4 | 7.55 | 3.13 |  |  |  | 
CCOc1cc(N2CCN(C(=O)Nc3nc4ccccc4s3)CC2)ccc1OC | > 10 | > 10 | > 10 | > 1 |  |  |  |  |  |  |  |  |  | 
CCOc1cc(CN2CCC(Nc3nc4cc(S(=O)(=O)CC)ccc4o3)CC2)ccc1OC | > 10 | > 10 | > 10 | 0.196 |  | > 530 | 1.63 |  | 8.1 | 2.13 | 24 | 6 | 126 | 3.8
CCOc1cc(CN2CCC(Nc3nc4ccccc4o3)CC2)cnc1OC | > 10 | > 10 | > 10 | > 1 |  |  |  |  |  |  |  |  |  | 
CCOc1cc(CN2CCC(Nc3nc4ccccc4o3)CC2)c(F)c(OCC)c1 | > 10 | > 10 | > 10 | > 1 |  |  |  |  |  |  |  |  |  | 
CCOc1cc(CN2CCC(C(=O)Nc3nc4ccccc4s3)CC2)ccc1OC | > 10 | > 10 | > 10 | > 1 |  |  |  |  |  |  |  |  |  | 
